Source: the RNAGym collection of RNA variant scans (doi:10.1126/science.aae0568)
Fewer inactive variants are shown than the library holds.

B1: tRNA (parent)
chain: GUUCCGUUGGCGUAAUGGUAACGCGUCUCCCUCCUAAGGAGAAGACUGCGGGUUCGAGUCCCGUACGGAACG

Variants of: B1
Experiment: yeast fitness relative to wild type (ratio to wild type); higher = fitter; tRNA-Arg(CCU), competitive growth, 37 C, YPD
How it was run: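 Changes in genotype frequencies gave Darwinian fitness relative to wild type. Frequencies were read by 100-nucleotide paired-end sequencing of gene amplicons before and after pooled Saccharomyces cerevisiae strains, carrying tRNA-Arg(CCU) gene variants at the native locus, were competed in YPD at 37°C for 24 hours in six replicates. A genotype was kept only with ≥ 100 starting reads, and estimates < 0.5 were set to 0.5.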

Row | Variant | yeast fitness
1 | GUUCCGUUGGCGUAAUGGUAACGCGUCUCCCUCCUAACGAGAAGACUGUGGGUACGAGUCCCGUCCGGAACG | ≤ 0.5
2 | GUUCCGUUGGCGUAAUGGUAACGCGUCUCCCUCCUAACGAGAAGACUGCGGGUUCGAGUCCCGUUCGGAACG | 0.723
3 | GUUCCGUUGGCGUAAUGGUAACGCGUCUCCCUCCUAACGAGAAGACUGCGGGUUCGAGUCCCGUCCGGAACG | 0.578
4 | GUUCCGUUGGCGUAAUGGUAACGCGUCUCCCUCCUAACGAGAAGUCUGCGGGUUCGAGUCCCCUAGGGAACG | ≤ 0.5
5 | GUUCCGUUGGCGUAAUGGUAACGCGUCUCCCUCCUAACGAGAAGACUGCGGGUUCGAGUCCCGUACGGAGCG | 0.756
6 | GUUCCGUUGGCGUAAUGGUAACGCGUCUCCCUCCUAAAGAGAAGACAGCGGGUUGGAGUCUCGUACGGAACG | 0.718
7 | GUUCCGUUGGCGUAAUGGUAACGCGUCUCCCUCCUAACGAGAAGACGGCGGGUUCGAGUCCUGUACGGAACG | 0.521
8 | GUUCCGUUGGCGUAAUGGUAACGCGUCUCCCUCCUAACGAGAAGACUGCGGGUUCGAGUCCCCUGCGGAACG | ≤ 0.5
9 | GUUCCGUUGGCGUAAUGGUAACGCGUCUCCCUCCUAAAGAGAAGACUGCGGGUUCGAGUCCCGUCCGGAACG | 0.707
10 | GUUCCGUUGGCGUAAUGGUAACGCGUCUCCCUCCUAAAGAGAAGACUGCGGGUUCGAGUCCUGUACGGCACG | 0.717
11 | GUUCCGUUGGCGUAAUGGUAACGCGUCUCCCUCCUAACGAGAAGACUACGGGUUCGAGUCACGUACCGAACG | ≤ 0.5
12 | GUUCCGUUGGCGUAAUGGUAACGCGUCUCCCUCCUAAAGAGAAGACUGCGGGUUCGAGGCCCGUACGGAACG | 0.705
13 | GUUCCGUUGGCGUAAUGGUAACGCGUCUCCCUCCUAACGAGGGGACUGCGGGUUCGAGUCCCGUACGGAACG | ≤ 0.5
14 | GUUCCGUUGGCGUAAUGGUAACGCGUCUCCCUCCUAAAGAGAAGACAGCGGGUUGGAGUCCCGUACGGAACG | 0.658
15 | GUUCCGUUGGCGUAAUGGUAACGCGUCUCCCUCCUAAAGAGAAGACUGCGGGUCCGAGUCCCGUACGGAACG | 0.72
16 | GUUCCGUUGGCGUAAUGGUAACGCGUCUCCCUCCUAACGAGAAGACUGCGGGUUCGAGUCCCGUUUGGAACG | 0.657
17 | GUUCCGUUGGCGUAAUGGUAACGCGUCUCCCUCCUAACGAGAAGCCUGCGGGUUCGCGUCCCGUACGGAUCG | ≤ 0.5
18 | GUUCCGUUGGCGUAAUGGUAACGCGUCUCCCUCCUAAAGAGAAGACUGCGGGUUCGAGUCCGGUACGGAACG | 0.648
19 | GUUCCGUUGGCGUAAUGGUAACGCGUCUCCCUCCUAAAGAGAAGACUGCGGGUUCGAGUCCAGUACGGAACG | 0.742
20 | GUUCCGUUGGCGUAAUGGUAACGCGUCUCCCUCCUAACGAGAAGAGUGGGCGUUCGAGUCUCGUACGGAACG | 0.593
21 | GUUCCGUUGGCGUAAUGGUAACGCGUCUCCCUCCUAAAGAGAAGACUGCGGGUUCGAGUCCCGUACAGAACG | 0.881
22 | GUUCCGUUGGCGUAAUGGUAACGCGUCUCCCUCCUAACGAGAACAAUGCGGGUUCGAGUCCCGUACGGAACG | 0.814
23 | GUUCCGUUGGCGUAAUGGUAACGCGUCUCCCUCCUAACGCGAAGACUGCGGGUUCGAGUCCCGUACGGAACG | 1.02
24 | GUUCCGUUGGCGUAAUGGUAACGCGUCUCCCUCCUAACGAGAAGAGUGCGCGUUCGCGUCUCGUACGGAACG | ≤ 0.5
25 | GUUCCGUUGGCGUAAUGGUAACGCGUCUCCCUCCUAACGAGAAGACUGCGGGUUCGAGUCCAGUACCGAACG | ≤ 0.5

Row | Variant | yeast fitness
26 | GUUCCGUUGGCGUAAUGGUAACGCGUCUCCCUCCUAAAGAGAAGAUUGCGGGUUCGAGUCCCGUACGGAACG | 0.798
27 | GUUCCGUUGGCGUAAUGGUAACGCGUCUCCCUCCUAAAGAGAAGAAUGCGGGUUCGAGUCCCGUACGGAACG | 0.993
28 | GUUCCGUUGGCGUAAUGGUAACGCGUCUCCCUCCUAAAGAGAAGACUGCGGGUUCGAGUCCCGUACGAAACG | 0.718
29 | GUUCCGUUGGCGUAAUGGUAACGCGUCUCCCUCCUAAAGAGAAGACUGCGGGUUCGAGUCCCGUACGCAACG | 0.823
30 | GUUCCGUUGGCGUAAUGGUAACGCGUCUCCCUCCUAACGAGCAGACUGCGGGUUCGAGUCCCGUCCGGAACG | ≤ 0.5
31 | GUUCCGUUGGCGUAAUGGUAACGCGUCUCCCUCCUAACGUGAAGACUGCGGGUUCGAGUCGCGUACGGAACG | ≤ 0.5
32 | GUUCCGUUGGCGUAAUGGUAACGCGUCUCCCUCCUAACGAGAAGACUGCAGGUUCGAGUCCCGCACGGAACG | 0.832
33 | GUUCCGUUGGCGUAAUGGUAACGCGUCUCCCUCCUAAAGAGAAGACUGCGGGUUCGAGUCCCGUUCGUAACG | 0.665
34 | GUUCCGUUGGCGUAAUGGUAACGCGUCUCCCUCCUAACGAGAAAACUGCGGGUUCGAGUCCCGUGCGGAACG | ≤ 0.5
35 | GUUCCGUUGGCGUAAUGGUAACGCGUCUCCCUCCUAACGAGAAGACUGCGGGUUCGAGUACCGUACGGAGCG | 0.582
36 | GUUCCGUUGGCGUAAUGGUAACGCGUCUCCCUCCUAACGAGAAGACUACGGGUUCGAGUCCCGUACGGAACG | 0.744
37 | GUUCCGUUGGCGUAAUGGUAACGCGUCUCCCUCCUAAAGACAAGACUGCGGGUUCGAGUCCCGUACGGAACG | 0.659
38 | GUUCCGUUGGCGUAAUGGUAACGCGUCUCCCUCCUAACGAAAAGACUGCGGGUUUGAGUCCCGUACCGAACG | ≤ 0.5
39 | GUUCCGUUGGCGUAAUGGUAACGCGUCUCCCUCCUAACGAGAAGACUGCGGGUUAGAGUCCCGUACGGAACG | 0.508
40 | GUUCCGUUGGCGUAAUGGUAACGCGUCUCCCUCCUAACGAGAAGACUGCGGGUUCCAGUCCCGUACGGAACG | 0.516
41 | GUUCCGUUGGCGUAAUGGUAACGCGUCUCCCUCCUAAAGAGAAGACUGCGGGUUCGAGUCACGUACGGAACG | 0.646
42 | GUUCCGUUGGCGUAAUGGUAACGCGUCUCCCUCCUAAAGAGAAGACUGCGGGUACGCGUCCCGUACGGAACG | 0.551
43 | GUUCCGUUGGCGUAAUGGUAACGCGUCUCCCUCCUAAAGAGAAGACUGCGGGUUCGAGUUCCGUACGGAACG | 0.831
44 | GUUCCGUUGGCGUAAUGGUAACGCGUCUCCCUCCUAACGAGAAGACUGCGAGUUCGUGUCCCGUACGGAACG | ≤ 0.5
45 | GUUCCGUUGGCGUAAUGGUAACGCGUCUCCCUCCUAACGAGAAGACUGCGGGUUCGAGUCCCGUACGGUCCG | 0.557
46 | GUUCCGUUGGCGUAAUGGUAACGCGUCUCCCUCCUAAAGAGAAGACUGCGGGUUUGAGUCCCGUACGGAACG | 0.849
47 | GUUCCGUUGGCGUAAUGGUAACGCGUCUCCCUCCUAAAGAGAAGACUGCGGGUUGGAGUCCCGUACGGAACG | 0.564
48 | GUUCCGUUGGCGUAAUGGUAACGCGUCUCCCUCCUAAAGAGAAGACUGCGGGUUCGACUCCCGUACGGAACG | 1
49 | GUUCCGUUGGCGUAAUGGUAACGCGUCUCCCUCCUAAAGAGAACACGGCGGGUUCGAGUCCCGUACGGAACG | ≤ 0.5
50 | GUUCCGUUGGCGUAAUGGUAACGCGUCUCCCUCCUAAAGAGAAGACUGCGGGUUCGAGUCCGGUACGGAUCG | ≤ 0.5

Row | Variant | yeast fitness
51 | GUUCCGUUGGCGUAAUGGUAACGCGUCUCCCUCCUAAAGAGAAGACUGCGGGUUCGAGGCCCGUACGGGACG | ≤ 0.5
52 | GUUCCGUUGGCGUAAUGGUAACGCGUCUCCCUCCUAACGAGAAGACUGCGGGUUCGAGUCCCGUACUGAACG | 0.549
53 | GUUCCGUUGGCGUAAUGGUAACGCGUCUCCCUCCUAACGAGAAGACUGCGGGUUCGAGUCCCGUACAGAACG | 0.769
54 | GUUCCGUUGGCGUAAUGGUAACGCGUCUCCCUCCUAACGAGAAGACUGCGGGCUCGUGUCCCGUACGGAACG | ≤ 0.5
55 | GUUCCGUUGGCGUAAUGGUAACGCGUCUCCCUCCUAACGAGAAGACUGCGGGUUCGAGUCCCGUACGAAACG | 0.62
56 | GUUCCGUUGGCGUAAUGGUAACGCGUCUCCCUCCUAAAGAGAAGAAUGCGGGUUCGGGUCCCGUACGGAACG | 0.769
57 | GUUCCGUUGGCGUAAUGGUAACGCGUCUCCCUCCUAACAAGACGACUGCGGGUUCGAGUGCCGUCCGGAACG | 0.518
58 | GUUCCGUUGGCGUAAUGGUAACGCGUCUCCCUCCUAAAGAGAAGACUGUGCGUUCGAGUCCCGUACGGAACG | ≤ 0.5
59 | GUUCCGUUGGCGUAAUGGUAACGCGUCUCCCUCCUAACGAGAAGACUGCGAGUUCGAAUCCCGUACGGAACG | 0.517
60 | GUUCCGUUGGCGUAAUGGUAACGCGUCUCCCUCCUAAAGAGAAGACUGCGGGUUCAAGUCCCGUACGGAUCG | 0.7
61 | GUUCCGUUGGCGUAAUGGUAACGCGUCUCCCUCCUAACGAGGAGACUGCGGGUUCGAGUCCCGUACGGACCG | ≤ 0.5
62 | GUUCCGUUGGCGUAAUGGUAACGCGUCUCCCUCCUAACGAGAAGUCUGCGGGUUCGAGUCCCGUACGGAACG | 0.599
63 | GUUCCGUUGGCGUAAUGGUAACGCGUCUCCCUCCUAACGAGAAGUCUGCGGGUACGAGUCUCGUACGGAACG | ≤ 0.5
64 | GUUCCGUUGGCGUAAUGGUAACGCGUCUCCCUCCUAACGAGAAGAAUGCGGGUUCGAGCCCCGUACGAAACG | ≤ 0.5
65 | GUUCCGUUGGCGUAAUGGUAACGCGUCUCCCUCCUAACGACAAGACUGCGGGUUCGAGUCUCGUACGGAACG | ≤ 0.5
66 | GUUCCGUUGGCGUAAUGGUAACGCGUCUCCCUCCUAACGAGAAGACUGGGGGUUCGAGUCCCGUACGGAACG | 0.743
67 | GUUCCGUUGGCGUAAUGGUAACGCGUCUCCCUCCUAACGAGAAGACUGCGGGUUCGAGUCUCGUACGGAACG | 0.646
68 | GUUCCGUUGGCGUAAUGGUAACGCGUCUCCCUCCUAACGAGAAGACUGCGGGUUCGAGUGCCGUACGGAACG | 0.567
69 | GUUCCGUUGGCGUAAUGGUAACGCGUCUCCCUCCUAACGAGAAGACUGCGGGUUCGAGUUCCGUACGGAACG | 0.571
70 | GUUCCGUUGGCGUAAUGGUAACGCGUCUCCCUCCUAAAGAGAAGAAUGCAGGCUCGAGUCCCGUACGGAACG | 0.596
71 | GUUCCGUUGGCGUAAUGGUAACGCGUCUCCCUCCUAAAGAGAAGACUGCGGGUUCGAGUCACGUUCGGAACG | ≤ 0.5
72 | GUUCCGUUGGCGUAAUGGUAACGCGUCUCCCUCCUAACGACAAGACUGCGGGUUCGAGUCCCGUAUGGAACG | ≤ 0.5
73 | GUUCCGUUGGCGUAAUGGUAACGCGUCUCCCUCCUAACGAGAAGACUGCGGGUUCGAGUCCUGUACGGAACG | 0.687
74 | GUUCCGUUGGCGUAAUGGUAACGCGUCUCCCUCCUAAAGAGAAGACUGCGGGUUAGAGUCCCGUACGAAACG | ≤ 0.5
75 | GUUCCGUUGGCGUAAUGGUAACGCGUCUCCCUCCUAACGAGAAGACGGCGGGUUCGAGCCCCGUACGGAACG | ≤ 0.5
